# Measured values: PMC9989852 (Food and chemical toxicology : an international journal …, 2022)
# Several values for one entry are separate records, joined by “and”; a condition that tells them apart may be missing. Identical values can stand only once.
# Experiments:
# ear pinna [1] = experiment: Skin; type: in vivo, B6C3F1 mice; conditions: dermal, 28 days
# In short: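 Female B6C3F1 mice (5/group) received 25 μl/ear daily to the dorsal ears in acetone. About 24 h after the last dose, tissues went into RPMI: both auricular dLNs, half spleen and one ear pinna. Single-cell suspensions were acquired on an LSR II, with populations gated per supplemental strategy and FMO gating controls. Results are mean ± SE, n=5, by one-way ANOVA.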
# ear pinna [2] = experiment: Ear; type: in vivo, B6C3F1 mice; conditions: dermal, 28 days, mice affected of 5
# In short: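 Female B6C3F1 mice (5/group) received 25 μl/ear on the dorsal ear surfaces daily, with acetone as vehicle. Tissues were formalin-fixed about 24 h after the last dose: liver remainder, half spleen, right kidney and half ear pinna. Sections were paraffin-embedded, cut at 5 μm and stained with H&E. A veterinary pathologist read them per STP guideline and graded 1 (minimal) to 5 (severe) by extent.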
# B6C3F1 mice = experiment: Serum chemistries after 28-day dermal exposure; type: in vivo; conditions: 28 days
# In short: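 Female B6C3F1 mice received daily dorsal ear application (25 μl/ear, acetone vehicle). About 24 h after the last dose, blood was taken by cardiac puncture. Serum was separated by centrifugation and stored at −20 °C. ALKP, BUN, glucose and cholesterol were read on a Catalyst DX analyzer. Data are mean ± SE of 4–5 mice, ANOVA with Dunnett's; ALKP was also tested by linear regression (p < 0.05).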
# liver (caudate) = experiment: Liver gene expression; type: in vivo, B6C3F1 mice; conditions: dermal, 28 days
# In short: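 Dosing was daily topical to both dorsal ears (25 μl/ear, acetone vehicle) in female B6C3F1 mice. Liver caudate lobe or half ear pinna was stored in RNAlater and homogenized in RLT buffer. RNA was isolated on RNeasy columns with DNase, and 1–2 μg was reverse-transcribed. TaqMan real-time PCR was read as 2−ΔΔCT vs vehicle, normalized to β-actin. Statistics: ANOVA/Dunnett's, or Kruskal-Wallis/Dunn's for unequal variance.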
compound,measurement,setting,value
"O=C(O)C(F)(F)C(F)(F)C(F)(F)C(F)(F)F [PFPeA, perfluoropentanoic acid]",Ear CD4^+ cell number,ear pinna [1]; 1.25%,2.55 ± 0.41 × 10^3
same,Ear CD4^+ frequency,ear pinna [1]; 1.25%,2.93 ± 0.23 %
same,Ear CD8^+ cell number,ear pinna [1]; 1.25%,1.38 ± 0.17 × 10^2
same,Ear CD8^+ frequency,ear pinna [1]; 1.25%,0.16 ± 0.02%
same,Ear CD45^+ cell number,ear pinna [1]; 1.25%,8.61 ± 1.11 × 10^4
same,Ear CD45^+ frequency,ear pinna [1]; 1.25%,8.16 ± 0.67%
same,Ear CD lib- F4/80+ DCs cell number,ear pinna [1]; 1.25%,17.60 ± 3.16 × 10^2
same,Ear CDllb + F4/80+ DCs cell number,ear pinna [1]; 1.25%,26.50 ± 4.08 × 10^2
same,Ear CDllb- F4/80+ DCs frequency,ear pinna [1]; 1.25%,2.10 ± 0.37%
same,Ear CDllb- F4/80-DCs cell number,ear pinna [1]; 1.25%,2.15 ± 0.38 × 10^3
same,Ear Dendritic Cells cell number,ear pinna [1]; 1.25%,6.78 ± 0.97 × 10^3
same,Ear Dendritic Cells frequency,ear pinna [1]; 1.25%,7.83 ± 0.37%
same,Ear Eosinophils cell number,ear pinna [1]; 1.25%,2.72 ± 0.51 × 10^3
same,Ear Eosinophils frequency,ear pinna [1]; 1.25%,3.13 ± 0.31%
same,Ear NK cell number,ear pinna [1]; 1.25%,5.64 ± 0.85 × 10^2
same,Ear NK frequency,ear pinna [1]; 1.25%,0.66 ± 0.06%
same,Ear Neutrophils cell number,ear pinna [1]; 1.25%,2.28 ± 0.53 × 10^2
same,Ear Neutrophils frequency,ear pinna [1]; 1.25%,0.27 ± 0.06%
same,Ear Total Cellularity,ear pinna [1]; 1.25%,1.05 ± 0.10 × 10^6
same,Ear CD4^+ cell number,ear pinna [1]; 2.5%,4.65 ± 0.67 × 10^3
same,Ear CD45^+ cell number,ear pinna [1]; 2.5%,10.30 ± 1.26 × 10^4
same,Ear CD45^+ frequency,ear pinna [1]; 2.5%,11.46 ± 1.03 %
same,Ear CD lib- F4/80+ DCs cell number,ear pinna [1]; 2.5%,17.80 ± 3.48 × 10^2
same,Ear CDllb + F4/80+ DCs frequency,ear pinna [1]; 2.5%,4.22 ± 0.51 %
same,Ear CDllb- F4/80+ DCs frequency,ear pinna [1]; 2.5%,1.73 ± 0.22%
same,Ear CDllb- F4/80-DCs cell number,ear pinna [1]; 2.5%,2.79 ± 0.54 × 10^3
same,Ear Dendritic Cells cell number,ear pinna [1]; 2.5%,9.44 ± 2.00 × 10^3
same,Ear NK cell number,ear pinna [1]; 2.5%,5.86 ± 0.63 × 10^2
same,Ear NK frequency,ear pinna [1]; 2.5%,0.57 ± 0.01%
same,Ear Neutrophils cell number,ear pinna [1]; 2.5%,3.16 ± 0.37 × 10^2
same,Ear Neutrophils frequency,ear pinna [1]; 2.5%,0.32 ± 0.05%
same,Ear Total Cellularity,ear pinna [1]; 2.5%,0.88 ± 0.04 × 10^6
same,Ear CD4^+ cell number,ear pinna [1]; 5%,10.80 ± 1.17 × 10^3
same,Ear CD4^+ frequency,ear pinna [1]; 5%,5.64 ± 0.27 %
same,Ear CD8^+ cell number,ear pinna [1]; 5%,8.33 ± 1.57 × 10^2
same,Ear CD8^+ frequency,ear pinna [1]; 5%,0.42 ± 0.04 %
same,Ear CD45^+ cell number,ear pinna [1]; 5%,19.40 ± 2.55 × 10^4
same,Ear CD45^+ frequency,ear pinna [1]; 5%,13.60 ± 0.97 %
same,Ear CD lib- F4/80+ DCs cell number,ear pinna [1]; 5%,45.60 ± 8.63 × 10^2
same,Ear CDllb + F4/80+ DCs cell number,ear pinna [1]; 5%,86.70 ± 10.20 × 10^2
same,Ear CDllb + F4/80+ DCs frequency,ear pinna [1]; 5%,4.51 ± 0.18 %
same,Ear CDllb- F4/80+ DCs frequency,ear pinna [1]; 5%,2.36 ± 0.35%
same,Ear CDllb- F4/80-DCs cell number,ear pinna [1]; 5%,6.19 ± 0.94 × 10^3
same,Ear CDllb- F4/80-DCs frequency,ear pinna [1]; 5%,3.16 ± 0.10 %
same,Ear Dendritic Cells cell number,ear pinna [1]; 5%,20.20 ± 2.65 × 10^3
same,Ear Dendritic Cells frequency,ear pinna [1]; 5%,10.42 ± 0.36 %
same,Ear Eosinophils cell number,ear pinna [1]; 5%,13.50 ± 2.05 × 10^3
same,Ear Eosinophils frequency,ear pinna [1]; 5%,7.35 ± 1.24 %
same,Ear NK cell number,ear pinna [1]; 5%,16.10 ± 4.27 × 10^2
same,Ear NK frequency,ear pinna [1]; 5%,0.80 ± 0.12%
same,Ear Neutrophils cell number,ear pinna [1]; 5%,21.60 ± 8.98 × 10^2
same,Ear Neutrophils frequency,ear pinna [1]; 5%,0.97 ± 0.31 %
same,Ear Total Cellularity,ear pinna [1]; 5%,1.41 ± 0.11 × 10^6
same,"Ear: Degeneration/regeneration, cartilage, focal, Mild (incidence)",ear pinna [2]; 1.25%,0
same,"Ear: Fibrosis, dermis, focal, Minimal (incidence)",ear pinna [2]; 1.25%,0
same,"Ear: Hyperkeratosis, epidermis, focal, Mild (incidence)",ear pinna [2]; 1.25%,0
same,"Ear: Hyperkeratosis, epidermis, focal, Minimal (incidence)",ear pinna [2]; 1.25%,0
same,"Ear: Hyperplasia, epidermis, focal, Mild (incidence)",ear pinna [2]; 1.25%,0
same,"Ear: Hyperplasia, epidermis, focal, Minimal (incidence)",ear pinna [2]; 1.25%,0
same,"Ear: Inflammation, mixed cell, dermis, Minimal (incidence)",ear pinna [2]; 1.25%,0
same,"Ear: Inflammation, mononuclear cell, dermis, Minimal (incidence)",ear pinna [2]; 1.25%,0
same,"Ear: Necrosis, epidermis, multifocal, Minimal (incidence)",ear pinna [2]; 1.25%,0
same,"Ear: Degeneration/regeneration, cartilage, focal, Mild (incidence)",ear pinna [2]; 2.5%,0
same,"Ear: Fibrosis, dermis, focal, Minimal (incidence)",ear pinna [2]; 2.5%,0
same,"Ear: Hyperkeratosis, epidermis, focal, Mild (incidence)",ear pinna [2]; 2.5%,0
same,"Ear: Hyperkeratosis, epidermis, focal, Minimal (incidence)",ear pinna [2]; 2.5%,0
same,"Ear: Hyperplasia, epidermis, focal, Mild (incidence)",ear pinna [2]; 2.5%,0
same,"Ear: Hyperplasia, epidermis, focal, Minimal (incidence)",ear pinna [2]; 2.5%,4/5 and 4
same,"Ear: Inflammation, mixed cell, dermis, Minimal (incidence)",ear pinna [2]; 2.5%,2/5 and 2
same,"Ear: Inflammation, mononuclear cell, dermis, Minimal (incidence)",ear pinna [2]; 2.5%,0
same,"Ear: Necrosis, epidermis, multifocal, Minimal (incidence)",ear pinna [2]; 2.5%,0
same,"Ear: Degeneration/regeneration, cartilage, focal, Mild (incidence)",ear pinna [2]; 5%,0
same,"Ear: Fibrosis, dermis, focal, Minimal (incidence)",ear pinna [2]; 5%,4/5 and 4
same,"Ear: Hyperkeratosis, epidermis, focal, Mild (incidence)",ear pinna [2]; 5%,0
same,"Ear: Hyperkeratosis, epidermis, focal, Minimal (incidence)",ear pinna [2]; 5%,2/5 and 2
same,"Ear: Hyperplasia, epidermis, focal, Mild (incidence)",ear pinna [2]; 5%,3/5 and 3
same,"Ear: Hyperplasia, epidermis, focal, Minimal (incidence)",ear pinna [2]; 5%,2/5 and 2
same,"Ear: Inflammation, mixed cell, dermis, Minimal (incidence)",ear pinna [2]; 5%,4/5 and 4
same,"Ear: Inflammation, mononuclear cell, dermis, Minimal (incidence)",ear pinna [2]; 5%,0
same,"Ear: Necrosis, epidermis, multifocal, Minimal (incidence)",ear pinna [2]; 5%,0
same,serum cholesterol,B6C3F1 mice; 1.25%,decrease
same,"serum urea nitrogen (BUN), decrease",B6C3F1 mice; 2.5%,20%
same,"serum glucose, increase compared to vehicle control",B6C3F1 mice; 5%,30%
same,"serum urea nitrogen (BUN), decrease",B6C3F1 mice; 5%,22%
same,serum alanine aminotransferase (ALT),"B6C3F1 mice; any concentration, data not shown",No change
same,liver Pltp gene expression,liver (caudate); 2.5%,increase
same,liver Pparδ expression,liver (caudate); 2.5%,decreasing
same,"liver Serpine1 gene expression, increase",liver (caudate); 2.5%,8 fold
same,liver Acox1 gene expression,liver (caudate); 5%,increase
same,"liver Cd36 gene expression, increase",liver (caudate); 5%,6.5 fold
same,"liver Ehhadh gene expression, increase",liver (caudate); 5%,8.8 fold
same,liver Fabp1 gene expression,liver (caudate); 5%,increased
same,liver Pltp gene expression,liver (caudate); 5%,increase
same,liver Pparγ expression,liver (caudate); 5%,increasing
same,liver Pparδ expression,liver (caudate); 5%,decreasing
same,"liver Serpine1 gene expression, increase",liver (caudate); 5%,11.3 fold
